Measurements taken from ChEMBL document CHEMBL1129056, “Synthesis and in vitro evaluation of new wortmannin esters: potent inhibitors of phosphatidylinositol 3-kinase” (J Med Chem, 1996).
In brackets after ≈: the same amount, converted by molar mass.

system: CCRF-CEM; assay: Cytotoxicity in rapidly proliferating CCRF-CEM cell lines after 72 hr exposure; format: functional, Homo sapiens

SMILES	CT50 [µg/mL]
CCCC(=O)O[C@@H]1C[C@]2(C)C(=O)CC[C@H]2C2=C1[C@]1(C)c3c(coc3C2=O)C(=O)O[C@@H]1COC	0.3
COC[C@H]1OC(=O)c2coc3c2[C@@]1(C)C1=C(C3=O)[C@@H]2CCC(=O)[C@@]2(C)C[C@H]1OC(C)=O [WORTMANNIN]	0.9
COC[C@H]1OC(=O)c2coc3c2[C@@]1(C)C1=C(C3=O)[C@@H]2CCC(=O)[C@@]2(C)C[C@H]1OC(=O)CC(C)C	0.6
CCC(=O)O[C@@H]1C[C@]2(C)C(OC(C)=O)CC[C@H]2C2=C1[C@]1(C)c3c(coc3C2=O)C(=O)O[C@@H]1COC (some centres undefined)	3.1
CCCCC(=O)O[C@@H]1C[C@]2(C)C(=O)CC[C@H]2C2=C1[C@]1(C)c3c(coc3C2=O)C(=O)O[C@@H]1COC	0.8
COC[C@H]1OC(=O)c2coc3c2[C@@]1(C)C1=C(C3=O)[C@@H]2CCC(=O)[C@@]2(C)C[C@H]1OC(=O)Cc1ccccc1	1
COC[C@H]1OC(=O)c2coc3c2[C@@]1(C)C1=C(C3=O)[C@@H]2CCC(=O)[C@@]2(C)CC1=O	2.8
COC[C@H]1OC(=O)c2coc3c2[C@@]1(C)C1=C(C3=O)[C@@H]2CCC(=O)[C@@]2(C)C[C@H]1OC(=O)CCl	0.7
C=CC(=O)O[C@@H]1C[C@]2(C)C(=O)CC[C@H]2C2=C1[C@]1(C)c3c(coc3C2=O)C(=O)O[C@@H]1COC	0.4
CCC(=O)O[C@@H]1C[C@]2(C)C(=O)CC[C@H]2C2=C1[C@]1(C)c3c(coc3C2=O)C(=O)O[C@@H]1COC	0.2
CCC(=O)O[C@@H]1C[C@]2(C)C(O)CC[C@H]2C2=C1[C@]1(C)c3c(coc3C2=O)C(=O)O[C@@H]1COC (some centres undefined)	0.2
COC[C@H]1OC(=O)c2coc3c2[C@@]1(C)C1=C(C3=O)[C@@H]2CCC(=O)[C@@]2(C)C[C@H]1O	2

biological target: not listed separately; assay: Inhibition of Phosphatidylinositol 3-kinase from bovine brain; design: species or system Bos taurus
Outline: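 Purified bovine brain PI 3-kinase with phosphatidylinositol as substrate. Lipid products extracted and separated by TLC with autoradiography. PI-3-P spots scraped and counted by liquid scintillation.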

SMILES	IC50 [ng/mL]
CCCC(=O)O[C@@H]1C[C@]2(C)C(=O)CC[C@H]2C2=C1[C@]1(C)c3c(coc3C2=O)C(=O)O[C@@H]1COC	0.4 (≈ 0.876 nM)
COC[C@H]1OC(=O)c2coc3c2[C@@]1(C)C1=C(C3=O)[C@@H]2CCC(=O)[C@@]2(C)C[C@H]1OC(C)=O [WORTMANNIN]	1.8 (≈ 4.2 nM)
COC[C@H]1OC(=O)c2coc3c2[C@@]1(C)C1=C(C3=O)[C@@H]2CCC(=O)[C@@]2(C)C[C@H]1OC(=O)CC(C)C	1.16 (≈ 2.47 nM)
CCC(=O)O[C@@H]1C[C@]2(C)C(OC(C)=O)CC[C@H]2C2=C1[C@]1(C)c3c(coc3C2=O)C(=O)O[C@@H]1COC (some centres undefined)	56.5 (≈ 116 nM)
CCCCC(=O)O[C@@H]1C[C@]2(C)C(=O)CC[C@H]2C2=C1[C@]1(C)c3c(coc3C2=O)C(=O)O[C@@H]1COC	1.2 (≈ 2.55 nM)
COC[C@H]1OC(=O)c2coc3c2[C@@]1(C)C1=C(C3=O)[C@@H]2CCC(=O)[C@@]2(C)C[C@H]1OC(=O)Cc1ccccc1	1.53 (≈ 3.03 nM)
COC[C@H]1OC(=O)c2coc3c2[C@@]1(C)C1=C(C3=O)[C@@H]2CCC(=O)[C@@]2(C)CC1=O	1.6 (≈ 4.16 nM)
COC[C@H]1OC(=O)c2coc3c2[C@@]1(C)C1=C(C3=O)[C@@H]2CCC(=O)[C@@]2(C)C[C@H]1OC(=O)CCl	1.3 (≈ 2.81 nM)
C=CC(=O)O[C@@H]1C[C@]2(C)C(=O)CC[C@H]2C2=C1[C@]1(C)c3c(coc3C2=O)C(=O)O[C@@H]1COC	0.95 (≈ 2.16 nM)
CCC(=O)O[C@@H]1C[C@]2(C)C(=O)CC[C@H]2C2=C1[C@]1(C)c3c(coc3C2=O)C(=O)O[C@@H]1COC	0.6 (≈ 1.36 nM)
CCC(=O)O[C@@H]1C[C@]2(C)C(O)CC[C@H]2C2=C1[C@]1(C)c3c(coc3C2=O)C(=O)O[C@@H]1COC (some centres undefined)	0.38 (≈ 0.855 nM)
COC[C@H]1OC(=O)c2coc3c2[C@@]1(C)C1=C(C3=O)[C@@H]2CCC(=O)[C@@]2(C)C[C@H]1O	10 (≈ 25.9 nM)
